This note sets out measurements from ChEMBL document CHEMBL1955714, “Synthesis and antidiabetic performance of β-amino ketone containing nabumetone moiety” (Bioorg Med Chem, 2012).

Values after ≈ are worked out from the molar mass of the structure shown.

Experiment [1] deals with Peroxisome proliferator-activated receptor (Homo sapiens) (UniProt P37231+Q07869+Q03181). Kind of experiment: Activation of PPAR in human HepG2 cells at 10 ug/ml after 24 hrs by luciferase reporter gene assay relative to rosiglitazone. The format is cell-based. In outline: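 HepG2 cells in low-glucose DMEM with 100 U mL-1 streptomycin/penicillin, plated at 1.5 × 10⁴ per well a day before transfection. At 70% confluence they were co-transfected with pPPRE-Luc (firefly) and phRL-TK (renilla). After 24 h the medium was replaced with sample-containing medium, with rosiglitazone as positive control. Dual firefly/renilla luciferase was read after a further 24 h; untransfected cells served as blank.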

The species named for experiment [2] is Rattus norvegicus. The experiment can be described thus: Inhibition of rat intestine alpha-glucosidase using maltose as substrate after 10 mins by spectrometric analysis relative to acarbose. The arrangement: concentration or dose not given beside the values. In outline: (§1)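 Enzyme and sample were preincubated at 37 °C for 10 min. Then 0.1 mol L-1 maltose was added and incubated 10 min at room temperature. The reaction was stopped and OD read at 490 nm. Blank (no enzyme, no sample) and negative (no sample) controls were run alongside.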

Experiment [3] in a line: Inhibition of rat intestine alpha-glucosidase using maltose as substrate after 10 mins by spectrometric analysis. The method in brief:
as §1

Peroxisome proliferator-activated receptor (Homo sapiens), sequence (P37231 whole entry, looked up): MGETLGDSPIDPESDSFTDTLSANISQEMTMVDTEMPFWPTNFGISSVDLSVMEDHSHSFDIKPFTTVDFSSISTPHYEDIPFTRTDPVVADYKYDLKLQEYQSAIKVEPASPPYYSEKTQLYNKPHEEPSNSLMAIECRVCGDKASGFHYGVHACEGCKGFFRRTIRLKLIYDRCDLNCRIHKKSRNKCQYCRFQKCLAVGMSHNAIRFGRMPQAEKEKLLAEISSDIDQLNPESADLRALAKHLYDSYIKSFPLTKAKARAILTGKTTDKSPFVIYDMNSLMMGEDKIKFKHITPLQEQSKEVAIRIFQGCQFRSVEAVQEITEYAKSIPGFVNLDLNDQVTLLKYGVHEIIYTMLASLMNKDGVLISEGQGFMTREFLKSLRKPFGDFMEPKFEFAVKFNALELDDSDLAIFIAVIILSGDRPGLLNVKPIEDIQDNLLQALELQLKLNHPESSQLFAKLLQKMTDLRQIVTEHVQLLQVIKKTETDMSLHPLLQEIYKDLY
Peroxisome proliferator-activated receptor (Homo sapiens), sequence (Q03181 whole entry, looked up): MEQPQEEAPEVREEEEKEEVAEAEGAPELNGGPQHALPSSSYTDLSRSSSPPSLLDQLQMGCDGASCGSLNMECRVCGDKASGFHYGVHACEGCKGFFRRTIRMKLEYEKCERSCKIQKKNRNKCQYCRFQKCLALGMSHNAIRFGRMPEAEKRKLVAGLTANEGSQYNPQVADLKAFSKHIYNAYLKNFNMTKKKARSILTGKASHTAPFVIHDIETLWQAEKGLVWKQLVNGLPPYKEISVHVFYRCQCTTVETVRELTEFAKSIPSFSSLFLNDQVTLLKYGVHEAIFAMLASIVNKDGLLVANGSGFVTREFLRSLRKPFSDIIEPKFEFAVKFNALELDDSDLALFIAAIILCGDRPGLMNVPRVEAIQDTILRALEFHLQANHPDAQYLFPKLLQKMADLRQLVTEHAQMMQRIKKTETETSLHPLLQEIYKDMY
Peroxisome proliferator-activated receptor (Homo sapiens), sequence (Q07869 whole entry, looked up): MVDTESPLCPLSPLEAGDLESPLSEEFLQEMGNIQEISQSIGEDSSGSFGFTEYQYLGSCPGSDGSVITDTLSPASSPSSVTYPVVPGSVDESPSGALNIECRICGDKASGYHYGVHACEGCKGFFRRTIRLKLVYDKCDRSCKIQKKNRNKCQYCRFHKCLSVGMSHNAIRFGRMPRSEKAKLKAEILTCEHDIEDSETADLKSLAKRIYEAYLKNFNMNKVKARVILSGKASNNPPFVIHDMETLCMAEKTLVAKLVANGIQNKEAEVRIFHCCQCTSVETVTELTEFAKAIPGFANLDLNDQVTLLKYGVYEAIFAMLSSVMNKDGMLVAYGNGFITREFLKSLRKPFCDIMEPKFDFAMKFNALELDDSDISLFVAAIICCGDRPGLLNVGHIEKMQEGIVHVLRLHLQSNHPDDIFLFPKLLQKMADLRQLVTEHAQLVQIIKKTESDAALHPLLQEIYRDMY

In experiment [1], `COc1ccc(C(CC(=O)CCc2ccc3cc(OC)ccc3c2)Nc2cc(C)on2)cc1` (stereo not drawn) came in with an Activity of 3.13%. The inhibition (commonly the change of the read-out against control, counted positive when it falls) in experiment [2] amounted to 10.8%.
Taken in the same sequence, the figures for `COc1ccc2cc(CCC(=O)CC(Nc3cc(C)on3)c3cccc(F)c3)ccc2c1` (stereo not drawn) were 30.1% and 13.3%.
`COc1ccc2cc(CCC(=O)CC(Nc3ccc(S(=O)(=O)Nc4cc(C)on4)cc3)c3cccc(Cl)c3)ccc2c1` (stereo not drawn) yielded an Activity in experiment [1] of 19.6%. For the same molecule, in experiment [2], the inhibition is 47.1%.
In experiment [1], `COc1ccc2cc(CCC(=O)CC(Nc3ccc(S(N)(=O)=O)cc3)c3ccc4cc(OC)ccc4c3)ccc2c1` (stereo not drawn) yielded an Activity of 19.1%. In experiment [2], the inhibition is 6.39%.
`COc1ccc2cc(CCC(=O)CC(Nc3cc(C)on3)c3cccc([N+](=O)[O-])c3)ccc2c1` (stereo not drawn) had an Activity in experiment [1] of 9.11%. In addition, in experiment [2], the inhibition is 24.4%.
The molecule `COc1cccc(C(CC(=O)CCc2ccc3cc(OC)ccc3c2)Nc2cc(C)on2)c1` (stereo not drawn) registered an Activity in experiment [1] of 41.6%. For the same molecule, the inhibition in experiment [2] was 15.8%.
`COc1ccc2cc(CCC(=O)CC(Nc3ccc(S(=O)(=O)Nc4cc(C)on4)cc3)c3ccc(C)cc3)ccc2c1` (stereo not drawn): in experiment [1], the Activity was 58.5%. Also, the inhibition in experiment [2] was determined as 15.8%.
`COc1ccc2cc(CCC(=O)CC(Nc3cc(C)on3)c3ccc(O)cc3)ccc2c1` (stereo not drawn) gave an Activity in experiment [1] of 5.3%. For the same molecule, the inhibition in experiment [2] worked out at 21.4%.
In experiment [1], `COc1cccc(C(CC(=O)CCc2ccc3cc(OC)ccc3c2)Nc2ccc(S(N)(=O)=O)cc2)c1` (stereo not drawn) gave an Activity of 60.3%. In experiment [2], the inhibition was determined as 15.7%.
In experiment [1], `COc1ccc2cc(CCC(=O)CC(Nc3cc(C)on3)c3cccc(C)c3)ccc2c1` (stereo not drawn) displayed an Activity of 12.7%. In addition, in experiment [2], the inhibition was found to be 10.2%.
Taken in the same sequence, the figures for `COc1ccc2cc(CCC(=O)CC(Nc3ccc(S(=O)(=O)Nc4cc(C)on4)cc3)c3cccc([N+](=O)[O-])c3)ccc2c1` (stereo not drawn) were 81.8% and 41.6%.
As to `CCCCOc1ccc(C(CC(=O)CCc2ccc3cc(OC)ccc3c2)Nc2cc(C)on2)cc1` (stereo not drawn), in experiment [1], the Activity worked out at 6.33%. In addition, the inhibition in experiment [2] stood at 11%.
With `COc1ccc2cc(CCC(=O)CC(Nc3ccc(S(N)(=O)=O)cc3)c3ccc([N+](=O)[O-])cc3)ccc2c1` (stereo not drawn), in experiment [1], the Activity came to 46.8%. In experiment [2], the inhibition came out at 31.6%.
The molecule `COc1ccc2cc(CCC(=O)CC(Nc3ccc(S(=O)(=O)Nc4cc(C)on4)cc3)c3ccc(Cl)cc3)ccc2c1` (stereo not drawn) gave an Activity in experiment [1] of 3.92%. Further, the inhibition in experiment [2] amounted to 44.2%.
Taken in the same sequence, the figures for `COc1ccc2cc(CCC(=O)CC(Nc3cc(C)on3)c3cccc(Cl)c3)ccc2c1` (stereo not drawn) were 4.86% and 26.3%.
On to `COc1cccc(C(CC(=O)CCc2ccc3cc(OC)ccc3c2)Nc2ccc(S(=O)(=O)Nc3cc(C)on3)cc2)c1` (stereo not drawn), for which the Activity in experiment [1] is 78.2%. Further, the inhibition in experiment [2] was 12.7%.
The molecule `COc1ccc2cc(CCC(=O)CC(Nc3ccc(S(N)(=O)=O)cc3)c3ccc4c(c3)OCO4)ccc2c1` (stereo not drawn) gave an Activity in experiment [1] of 9.87%. Besides, the inhibition in experiment [2] was -4.32%.
As to `COc1ccc2cc(CCC(=O)CC(Nc3ccc(S(=O)(=O)Nc4cc(C)on4)cc3)c3cccc(F)c3)ccc2c1` (stereo not drawn), the Activity in experiment [1] is 36.7%. Further, in experiment [2], the inhibition was 24.7%.
`COc1ccc2cc(CCC(=O)CC(Nc3ccc(S(=O)(=O)Nc4cc(C)on4)cc3)c3ccccc3)ccc2c1` (stereo not drawn) showed an Activity in experiment [1] of 17.8%. The inhibition in experiment [2] turned out to be 14.9%.
The molecule `COc1ccc2cc(CCC(=O)CC(Nc3ccc(S(=O)(=O)Nc4cc(C)on4)cc3)c3ccc4c(c3)OCO4)ccc2c1` (stereo not drawn) had an Activity in experiment [1] of 43%. Also, in experiment [2], the inhibition was determined as 19.2%.
On the same counts, the results for `COc1ccc2cc(CCC(=O)CC(Nc3ccc(S(N)(=O)=O)cc3)c3cccc(Cl)c3)ccc2c1` (stereo not drawn) are 58.7% and 40.8%.
For the molecule `COc1ccc2cc(CCC(=O)CC(Nc3cc(C)on3)c3ccccc3)ccc2c1` (stereo not drawn), the Activity in experiment [1] is 5.83%. In experiment [2], the inhibition worked out at 7.36%.
As to `CCCCOc1ccc(C(CC(=O)CCc2ccc3cc(OC)ccc3c2)Nc2ccc(S(=O)(=O)Nc3cc(C)on3)cc2)cc1` (stereo not drawn), the Activity in experiment [1] worked out at 83.3%. Moreover, the inhibition in experiment [2] turned out to be 14.3%.
As for `COc1ccc2cc(CCC(=O)CC(Nc3ccc(S(=O)(=O)Nc4cc(C)on4)cc3)c3cccc(C)c3)ccc2c1` (stereo not drawn), the Activity in experiment [1] was 68.4%. Also, the inhibition in experiment [2] came out at 70.5%. Moreover, in experiment [3], the IC50 (usually the concentration that inhibits the measured activity by half) worked out at 3.24 µg/mL (≈ 5.55 µM).
As to `COc1ccc2cc(CCC(=O)CC(Nc3ccc(S(=O)(=O)Nc4cc(C)on4)cc3)c3ccc(Cl)cc3Cl)ccc2c1` (stereo not drawn), the Activity in experiment [1] was found to be 64.5%. Further, the inhibition in experiment [2] turned out to be 20.3%.
Taken in the same sequence, the figures for `COc1ccc2cc(CCC(=O)CC(Nc3cc(C)on3)c3ccc(Cl)c(Cl)c3)ccc2c1` (stereo not drawn) were 5.37% and 22.3%.
Taken in the same sequence, the figures for `COc1ccc2cc(CCC(=O)CC(Nc3cc(C)on3)c3ccc(Cl)cc3Cl)ccc2c1` (stereo not drawn) were 11.5% and 13%.
In experiment [1], `COc1ccc2cc(CCC(=O)CC(Nc3ccc(S(=O)(=O)Nc4cc(C)on4)cc3)c3ccc(Cl)c(Cl)c3)ccc2c1` (stereo not drawn) had an Activity of 22.4%. In addition, in experiment [2], the inhibition was found to be 53.7%.
In experiment [1], `COc1ccc2cc(CCC(=O)CC(Nc3ccc(S(N)(=O)=O)cc3)c3ccc(Cl)c(Cl)c3)ccc2c1` (stereo not drawn) gave an Activity of 45.8%. The inhibition in experiment [2] stood at 34.8%.
On the same counts, the results for `COc1ccc2cc(CCC(=O)CC(Nc3ccc(S(=O)(=O)Nc4cc(C)on4)cc3)c3ccc(O)cc3)ccc2c1` (stereo not drawn) are 13.8% and 7.07%.
Molecule `COc1ccc(C(CC(=O)CCc2ccc3cc(OC)ccc3c2)Nc2ccc(S(=O)(=O)Nc3cc(C)on3)cc2)cc1` (stereo not drawn) displayed an Activity in experiment [1] of 48.4%. Further, the inhibition in experiment [2] is 50.8%.
Regarding `COc1ccc2cc(CCC(=O)CC(Nc3cc(C)on3)c3ccc([N+](=O)[O-])cc3)ccc2c1` (stereo not drawn), in experiment [1], the Activity came out at 4.18%. The inhibition in experiment [2] was 24.6%.
Regarding `COc1ccc2cc(CCC(=O)CC(Nc3ccc(S(N)(=O)=O)cc3)c3cccc(C)c3)ccc2c1` (stereo not drawn), the Activity in experiment [1] amounted to 57.3%. The inhibition in experiment [2] was 14.1%.
Taken in the same sequence, the figures for `COc1ccc2cc(CCC(=O)CC(Nc3cc(C)on3)c3ccc4c(c3)OCO4)ccc2c1` (stereo not drawn) were 12.6% and 0.35%.
In turn, `CCCCOc1ccc(C(CC(=O)CCc2ccc3cc(OC)ccc3c2)Nc2ccc(S(N)(=O)=O)cc2)cc1` (stereo not drawn) gave an Activity in experiment [1] of 18%. Also, the inhibition in experiment [2] was -4.69%.
Take `COc1ccc2cc(CCC(=O)CC(Nc3ccc(S(N)(=O)=O)cc3)c3ccco3)ccc2c1` (stereo not drawn): the Activity in experiment [1] worked out at 6.64%. Also, in experiment [2], the inhibition is 46.8%.
With `COc1ccc2cc(CCC(=O)CC(Nc3cc(C)on3)c3ccc(C)cc3)ccc2c1` (stereo not drawn), the Activity in experiment [1] was 11.5%. The inhibition in experiment [2] was 7.23%.
Consider `COc1ccc2cc(CCC(=O)CC(Nc3cc(C)on3)c3ccc(Cl)cc3)ccc2c1` (stereo not drawn), for which, in experiment [1], the Activity came out at 6.32%. Also, the inhibition in experiment [2] amounted to 26.3%.
In experiment [1], `COc1ccc2cc(CCC(=O)CC(Nc3ccc(S(N)(=O)=O)cc3)c3ccccc3)ccc2c1` (stereo not drawn) came in with an Activity of 61%. In experiment [2], the inhibition was 41.7%.
On to `COc1ccc2cc(CCC(=O)CC(Nc3cc(C)on3)c3ccc(Br)cc3)ccc2c1` (stereo not drawn), for which, in experiment [1], the Activity came to 2.87%. Besides, the inhibition in experiment [2] amounted to 1.42%.
In turn, `COc1ccc2cc(CCC(=O)CC(Nc3ccc(S(N)(=O)=O)cc3)c3cccc([N+](=O)[O-])c3)ccc2c1` (stereo not drawn) gave an Activity in experiment [1] of 14.8%. In addition, the inhibition in experiment [2] was 32.7%.
